Source: PubChem
PHOSPHO1 block: PubChem AID 1565; inhibition, % at 13.3 µM; Phosphoethanolamine/phosphocholine phosphatase (Homo sapiens), Q8TCT1; actives 1.1% (n = 290,000); recombinant PHOSPHO1, absorbance phosphatase assay; in the data active means inhibition above about 60%
Target sequence (Q8TCT1 whole entry, looked up): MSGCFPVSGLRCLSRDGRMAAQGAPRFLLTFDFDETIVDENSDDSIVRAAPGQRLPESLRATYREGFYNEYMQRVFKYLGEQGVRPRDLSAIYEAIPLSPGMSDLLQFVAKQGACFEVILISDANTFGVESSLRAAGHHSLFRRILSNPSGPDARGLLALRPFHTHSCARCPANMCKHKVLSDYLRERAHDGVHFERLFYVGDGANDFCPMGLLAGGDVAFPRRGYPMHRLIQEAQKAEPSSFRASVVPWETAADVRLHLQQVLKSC
HSF-1 act: HSF-1 activators, primary screen, NIH3T3-HGL cells, MG132 stress, luminescence, single point | NIH3T3-HGL HSF-1 luciferase reporter, 8 h; 100% = twice DMSO control signal | activation, % at 9 µM | actives 1.7% (n = 300,000) | AID 504408, 2011;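 active means mean replicate activation of at least 50% with a set share of replicates each reaching 50%; inconclusive means only one of those two conditions met; inactive means mean below 50% and too few replicates reaching it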;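 further: 0% = median of the neutral control wells and 100% = twice that signal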
HSF1 inh: HSF1 inhibitors in luciferase reporter cells, primary screen, cell-based, NIH3T3, luminescence; NIH3T3-HGL HSE-luciferase, MG132-induced, luminescence 8 h; hits give low values; actives 0.77% (n = 300,000); activity change, negative = inhibition, % at 7.5 µM (by protocol);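 active means more than half of replicate wells show activity change below -50%, luminescence cut by over half; inconclusive means some wells, but at most half, below -50%; inactive means no replicate well below -50%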;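 further: luciferase reports HSF-1 transcriptional activity via heat shock element; 0% = median of DMSO wells and -100% = zero luminescence signal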
ALR H2O2 inh: inhibitors of human ALR sulfhydryl oxidase, primary screen, biochemical, H2O2 detection, HRP-luminol luminescence, single point | FAD-linked sulfhydryl oxidase ALR (Homo sapiens), P55789 | purified ALR, DTT oxidation | inhibition, % (no concentration beside the values) | actives 3.8% (n = 290,000) | AID 485317, 2010;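 active means mean replicate inhibition above about 79%, with every replicate also reaching it, limit read from the data; inconclusive means only one of the two criteria met; inactive means mean below limit and not every replicate reaching it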
Target sequence (P55789 whole entry, looked up): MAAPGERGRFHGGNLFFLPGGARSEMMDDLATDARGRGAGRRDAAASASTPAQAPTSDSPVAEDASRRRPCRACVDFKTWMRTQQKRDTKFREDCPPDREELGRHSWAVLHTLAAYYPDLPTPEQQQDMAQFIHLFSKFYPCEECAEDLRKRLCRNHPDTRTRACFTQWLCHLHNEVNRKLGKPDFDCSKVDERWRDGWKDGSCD
AI-2 QS mod: Vibrio harveyi AI-2 quorum sensing modulators, primary screen, JMH597 strain, luminescence/OD600 ratio. Vibrio harveyi JMH597 AI-2 luminescence/OD600 ratio, 9 h; hits give low values; strain lacks LuxN and CqsS sensors; 0 = neutral-control median. activity change, % at 7.5 µM. actives 0.4% (n = 300,000); in the data active means activity change below about -75%, passing the limit was not always enough; inconclusive means no clear call, values can overlap the other calls;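 further: luminescence divided by OD600 gain over 9 h not by final OD600 alone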
core dimer inh: inhibitors of HCV core protein dimerization, primary screen, biochemical, TR-FRET, high-throughput; inhibition, % at 5 µM; TR-FRET GST/Flag-core106 dimerization, 1536-well; actives 0.33% (n = 300,000);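 active means inhibition above the mean of all tested compounds plus 3 SD, set per screening campaign, cut at about 45% in these data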
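System: GST-tagged and Flag-tagged HCV core protein residues 1-106 / Input: core106 proteins, GST 13.5 nM and Flag 17 nM / Buffer or medium: KF-containing HEPES buffer, pH 7.45, DTT, CHAPS, BSA / Probe or stimulus: Eu-anti-GST and XL665-anti-Flag labelled anti-tag antibodies / Schedule: 4 h, 22.5 °C incubation / Technique: TR-FRET 671 and 617 nm emission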
An asterisk follows results filed as active; u = inconclusive; x = no result given. Only some compounds are listed: those with a hit (about 6.8% of all), similar ones and a draw of the others.

SMILES	PHOSPHO1 block	HSF-1 act	HSF1 inh	ALR H2O2 inh	AI-2 QS mod	core dimer inh
Cc1ccc2c(C(=O)CSc3ccccc3)c(C)[nH]c2c1	11	55*	24	x	3	-19
CNC(=S)N/N=C(\C)c1ccc(C)c(C)c1	6	-18	-6	63	21	-11
Cn1c(=O)n(-c2ccccc2)c(=O)c2c3c(sc21)COC(C)(C)C3	16	-13	-5	x	22	-9
O=C(Oc1ccccc1C(=O)Nc1ccccc1)c1ccc(Br)c([N+](=O)[O-])c1	-9	29	22	97*	30	-1
COc1ccc(CC(=O)OCC(=O)Nc2ccc(N3CCOCC3)cc2)cc1	28	5	-9	-18	3	-2
CCN(CC)S(=O)(=O)c1cccc(NC(=O)COC(=O)C2CC3C=CC2C3)c1 (stereo unspecified)	17	-8	4	x	19	0
COc1cc2cc(Br)cc(Br)c2nc1C	-12	12	2	-7	-1	63*
CC1=C(C(=O)OCC2CCCO2)C(c2ccc(Cl)cc2)NC(=O)N1 (stereo unspecified)	53	30	23	-33	30	-2
COCCNc1ccc([N+](=O)[O-])cc1C(=O)NC1CCCc2ccccc21 (stereo unspecified)	40	-13	-2	1	22	10
O=C1CNC(=S)N1CCOc1ccccc1	39	14	-3	-8	26	0
CC(=O)Nc1ccccc1NC(=O)C/C(C)=N/NC(=O)c1cccnc1	-10	14	-5	52	x	8
C=CCOc1c(Br)cc(CNn2cn[nH]c2=S)cc1OC	12	-4	-3	92*	17	1
CN(C(=S)Nc1ccc(SC(F)F)cc1)c1ccc(O)cc1	-6	-12	-8	81*	33	-4
CC(C)(C)C(=O)NC(=S)Nc1ccccc1N1CCCC1	50	13	1	98*	5	-3
CC(OC(=O)c1ccc(NC(=O)CC#N)cc1)C(=O)NCCC1=CCCCC1 (stereo unspecified)	x	x	x	98*	x	x
COc1ccc(OC)c(/C=N\NC(=O)c2ccc(-c3ccccc3)cc2)c1	42	x	x	-7	-2	x
COC(=O)c1c(NC(=O)c2nc3ccccc3s2)sc2c1CCN(C(C)=O)C2	-3	x	x	-3	x	7
COc1cc(NC(=S)NC(C)(C)C)c(OC)cc1Cl	30	63*	32	-14	26	0
CCN(CC)CCCNC(=O)CSc1c2c(nc3cc(Cl)ccc13)CCCC2	-8	202*	154	3	12	-1
CC(=O)c1ccc(NC(=O)N2CCN(c3ccc(C)cc3)C(C)C2)cc1 (stereo unspecified)	27	-8	2	96*	18	-6
Clc1ccccc1C1SCC2Nc3ccccc3CN21 (stereo unspecified)	22	6	-8	98*	4	8
CCCn1ncc(CN2CCC(n3nccc3NC(=O)c3ccccc3Cl)CC2)c1C	23	13	-1	-3	17	-9
Cc1ccc(CNC(=O)CSc2nc3c(sc4ccccc43)c(=O)n2CCCN2CCCC2)cc1	16	19	8	99*	-4	-5
Cc1nc2ccccc2n(CC(=O)Nc2cc(Cl)cc(Cl)c2)c1=O	-7	30	13	-1	19	5
CCn1cc(/C=N\NC(=O)c2ccc(F)cc2)cn1	-6	33	7	98*	1	-3
SMILES	PHOSPHO1 block	HSF-1 act	HSF1 inh	ALR H2O2 inh	AI-2 QS mod	core dimer inh
CCc1ccc(/C=C2\SC(=S)N(CCCC(=O)Nc3ccccc3C(=O)O)C2=O)cc1	33	-26	-16	97*	18	12
CC1CC(C)(C)CC2(C1)NC(=O)N(CC(=O)Nc1ccc(N3CCCCC3)cc1)C2=O (stereo unspecified)	27	-18	4	24	40	5
Cc1ccc(S(=O)(=O)NCCSc2nncn2C)cc1	22	-7	-9	x	7	5
CCOC(=O)COc1cccc2c(=O)n(CC(=O)N3CCCCC3)ccc12	51	17	4	x	-2	-2
O=C(NNc1cccc(Cl)n1)Nc1ccccc1	-44	15	0	-1	8	28
Cc1ccccc1C(=O)NNC(=O)c1cc(S(=O)(=O)N2CCOCC2)ccc1C	x	x	x	0	x	x
CCn1cc(CNC(=O)c2c(-c3c(Cl)cccc3Cl)noc2C)c(C)n1	0	-15	-8	-1	19	4
COc1ccc(CC(=O)Nc2cccc3ccccc23)cc1OC	19	11	-1	x	11	9
Cc1cc(C(=O)c2cccs2)c(N)s1	11	-5	6	99*	0	15
CCC(C(=O)OCC(=O)Nc1ccc(F)cc1)c1ccccc1 (stereo unspecified)	x	x	x	0	x	x
Cc1cc(C)[n+](-c2ccc(C(C)C)cc2)c2[nH]c(=O)[nH]c(=O)c12	-12	4	-2	-1	2	-10
COC(=O)c1ccc(C2C(C#N)=C(N)Oc3cc(N)ccc32)cc1 (stereo unspecified)	x	-1	-13	97*	20	-4
COc1ccc(N2CCN(C(=O)CSc3nnc(-c4ccc5[nH]c(C)c(C)c5c4)o3)CC2)cc1	64*	6	2	2	18	-2
COc1ccccc1-c1nnc(SC/C(O)=C(\C#N)c2nc3ccccc3[nH]2)n1C1CCCCC1	11	1	8	-9	71	24
Cc1ccc(OCCOc2ccc(Br)cc2)c([N+](=O)[O-])n1	3	34	17	x	11	1
